Data as given in ChEMBL document CHEMBL1795268, “Synthesis and antimicrobial activity of some novel dicationic sulphonophanes” (2011).
≈ marks a conversion by molar mass, not a printed value. Calls of active or inactive are those of the source. No cut-off for these calls is given here.

Assays:
Escherichia coli = experiment: Antimicrobial activity against Escherichia coli after 24 hrs by agar well diffusion assay; format: functional
In short: (§1)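 Bacterial isolates from a university culture collection were grown in Mueller-Hinton broth for 8 h at 37 °C, then swabbed onto nutrient agar plates. Test solutions went into wells cut in the agar, with commercial antibiotics as positive reference. Plates were incubated at 37 °C for 24 h, and the MIC was read from the zones of inhibition.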

Bacillus subtilis = experiment: Antimicrobial activity against Bacillus subtilis after 24 hrs by agar well diffusion assay; format: functional; in short: as §1
Staphylococcus aureus = experiment: Antimicrobial activity against Staphylococcus aureus after 24 hrs by agar well diffusion assay; format: functional; in short: as §1
Vibrio cholerae = experiment: Antimicrobial activity against Vibrio cholerae after 24 hrs by agar well diffusion assay; format: functional
Proteus vulgaris = experiment: Antimicrobial activity against Proteus vulgaris after 24 hrs by agar well diffusion assay; format: functional; in short: as §1
Candida albicans = experiment: Antifungal activity against Candida albicans after 48 hrs by agar well diffusion assay; format: functional
In short: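 C. albicans, kept on Sabouraud's dextrose agar, was grown in Sabouraud's dextrose broth at 37 °C for 8 h to make the inoculum for agar well diffusion. The MIC was recorded.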

[1] = target: Gyrase B (Escherichia coli) (UniProt Q6S6F1); experiment: Inhibition of Escherichia coli DNA gyrase B

O=C(O)c1cn(C2CC2)c2cc(N3CCNCC3)c(F)cc2c1=O [CIPROFLOXACIN]
MIC (Escherichia coli): 5 µg/mL (≈ 15.1 µM) | MIC (Bacillus subtilis): 5 µg/mL (≈ 15.1 µM) | MIC (Staphylococcus aureus): 5 µg/mL (≈ 15.1 µM) | MIC (Vibrio cholerae): 10 µg/mL (≈ 30.2 µM) | MIC (Proteus vulgaris): 10 µg/mL (≈ 30.2 µM)

Clc1ccccc1C(c1ccccc1)(c1ccccc1)n1ccnc1 [CLOTRIMAZOLE]
MIC (Candida albicans): 5 µg/mL (≈ 14.5 µM)

O=S1(=O)c2ccc(cc2)Cn2cc[n+](c2)Cc2ccc(cc2)-c2cccc(c2)-c2ccc(cc2)C[n+]2ccn(c2)Cc2ccc1cc2.[Br-].[Br-]
MIC (Escherichia coli): 25 µg/mL | MIC (Bacillus subtilis): 15 µg/mL | MIC (Staphylococcus aureus): 30 µg/mL | MIC (Candida albicans): 5 µg/mL | MIC (Vibrio cholerae): 25 µg/mL | MIC (Proteus vulgaris): 20 µg/mL

O=S1(=O)c2ccc(cc2)Cn2cc[n+](c2)Cc2cccc(c2)C[n+]2ccn(c2)Cc2ccc1cc2.[Br-].[Br-]
MIC (Escherichia coli): 55 µg/mL | MIC (Bacillus subtilis): 20 µg/mL | MIC (Staphylococcus aureus): 30 µg/mL | MIC (Candida albicans): 40 µg/mL | MIC (Vibrio cholerae): 35 µg/mL | MIC (Proteus vulgaris): 40 µg/mL

O=C1c2ccc(cc2)C[n+]2ccn(c2)Cc2ccc(cc2)S(=O)(=O)c2ccc(cc2)Cn2cc[n+](c2)Cc2ccc1cc2.[Br-].[Br-]
MIC (Escherichia coli): 25 µg/mL | MIC (Bacillus subtilis): 15 µg/mL | MIC (Staphylococcus aureus): 15 µg/mL | MIC (Candida albicans): 5 µg/mL | MIC (Vibrio cholerae): 5 µg/mL | inhibition [1]: Active | MIC (Proteus vulgaris): 30 µg/mL

COc1cc2c(OC)cc1C[n+]1ccn(c1)Cc1ccc(cc1)S(=O)(=O)c1ccc(cc1)Cn1cc[n+](c1)C2.[Br-].[Br-]
MIC (Escherichia coli): 30 µg/mL | MIC (Bacillus subtilis): 15 µg/mL | MIC (Staphylococcus aureus): 10 µg/mL | MIC (Candida albicans): 10 µg/mL | MIC (Vibrio cholerae): 40 µg/mL | MIC (Proteus vulgaris): 30 µg/mL

O=S1(=O)c2ccc(cc2)Cn2cc[n+](c2)Cc2ccccc2C[n+]2ccn(c2)Cc2ccc1cc2.[Br-].[Br-]
MIC (Escherichia coli): 30 µg/mL | MIC (Bacillus subtilis): 40 µg/mL | MIC (Staphylococcus aureus): 40 µg/mL | MIC (Candida albicans): 20 µg/mL | MIC (Vibrio cholerae): 35 µg/mL | MIC (Proteus vulgaris): 60 µg/mL

O=S1(=O)c2ccc(cc2)Cn2cc[n+](c2)Cc2ccc(cc2)S(=O)(=O)c2ccc(cc2)C[n+]2ccn(c2)Cc2ccc1cc2.[Br-].[Br-]
MIC (Escherichia coli): 15 µg/mL | MIC (Bacillus subtilis): 10 µg/mL | MIC (Staphylococcus aureus): 5 µg/mL | MIC (Candida albicans): 5 µg/mL | MIC (Vibrio cholerae): 10 µg/mL | inhibition [1]: Active | MIC (Proteus vulgaris): 15 µg/mL

O=C1c2ccc(cc2)C[n+]2ccn(c2)Cc2ccc(cc2)S(=O)(=O)c2ccc(cc2)Cn2cc[n+](c2)Cc2ccc(cc2)C(=O)c2cccc1c2.[Br-].[Br-]
MIC (Escherichia coli): 30 µg/mL | MIC (Bacillus subtilis): 35 µg/mL | MIC (Staphylococcus aureus): 40 µg/mL | MIC (Candida albicans): 15 µg/mL | MIC (Vibrio cholerae): 30 µg/mL | MIC (Proteus vulgaris): 25 µg/mL

O=S1(=O)c2ccc(cc2)Cn2cc[n+](c2)Cc2ccc(cc2)C[n+]2ccn(c2)Cc2ccc1cc2.[Br-].[Br-]
MIC (Escherichia coli): 60 µg/mL | MIC (Bacillus subtilis): 30 µg/mL | MIC (Staphylococcus aureus): 25 µg/mL | MIC (Candida albicans): 25 µg/mL | MIC (Vibrio cholerae): 70 µg/mL | MIC (Proteus vulgaris): 40 µg/mL
